Data taken from ChEMBL document CHEMBL1138552, “Synthesis of modified pyrimidine bases and positive impact of chemically reactive substituents on their in vitro antiproliferative activity” (Eur J Med Chem, 2009).

Legend:
SW-620 = test: Growth inhibition of human SW620 cells after 72 hrs by MTT assay; type: functional, cell-based; conditions: SW-620, 72 h
Procedure, shortened: (§1)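 Cells were seeded on day 0 at 1 × 10⁴–3 × 10⁴ cells/mL according to doubling time. Compound was added in 10-fold dilutions (10⁻⁸–10⁻⁴ M) from DMSO stocks (final DMSO ≤0.25%, solvent control run) and incubated 72 h. Percentage of growth was calculated, four parallel samples in three experiments. IC50 was derived by linear regression between the concentrations bracketing PG 50; if none fell below, the result was reported as >highest concentration.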

HeLa [1] = test: Growth inhibition of human HeLa cells after 72 hrs by MTT assay; type: functional, cell-based; procedure, shortened: as §1
MCF7 = test: Growth inhibition of human MCF7 cells after 72 hrs by MTT assay; type: functional, cell-based; conditions: MCF7, 72 h
Procedure, shortened: as §1, with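 “time.” for “time. Compound was added in 10-fold dilutions (10⁻⁸–10⁻⁴ M) from DMSO stocks (final DMSO ≤0.25%, solvent control run) and incubated 72 h.”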

MIA PaCa-2 = test: Growth inhibition of human MIAPaCa2 cells after 72 hrs by MTT assay; type: functional, cell-based; conditions: MIA PaCa-2, 72 h; procedure, shortened: as §1
NCI-H460 = test: Growth inhibition of human H460 cells after 72 hrs by MTT assay; type: functional, cell-based; conditions: NCI-H460, 72 h; procedure, shortened: as §1
HeLa [2] = test: Cell cycle arrest in human HeLa cells assessed as accumulation at subG1 phase at 20 uM after 48 hrs by flow cytometry; type: functional
Procedure, shortened: (§2)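 Seeded 2 × 10⁵ cells per well; compound added after 24 h. At 24, 48 and 72 h post-treatment, attached cells were trypsinized and pooled with floating cells. Cells were PBS-washed, fixed in 70% ethanol, then stained with propidium iodide plus RNase A. DNA histograms came from 20 000 events per sample and gave the phase percentages. At least two experiments were run in triplicate, with Student t-test (p < 0.05).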

HaCaT = test: Growth inhibition of human HaCaT cells after 72 hrs by MTT assay; type: cell-based; procedure, shortened: as §1
HeLa [3] = test: Cell cycle arrest in human HeLa cells assessed as accumulation at G2/M phase at 20 uM after 48 hrs by flow cytometry; type: functional; procedure, shortened: as §2
HeLa [4] = test: Cell cycle arrest in human HeLa cells assessed as accumulation at G0/G1 phase at 20 uM after 48 hrs by flow cytometry; type: functional; procedure, shortened: as §2
HeLa [5] = test: Cell cycle arrest in human HeLa cells assessed as accumulation at subG1 phase at 20 uM after 24 hrs by flow cytometry; type: functional; procedure, shortened: as §2
HeLa [6] = test: Cell cycle arrest in human HeLa cells assessed as accumulation at S phase at 20 uM after 24 hrs by flow cytometry; type: functional; procedure, shortened: as §2
HeLa [7] = test: Cell cycle arrest in human HeLa cells assessed as accumulation at G0/G1 phase at 20 uM after 24 hrs by flow cytometry; type: functional; procedure, shortened: as §2
HeLa [8] = test: Cell cycle arrest in human HeLa cells assessed as accumulation at G2/M phase at 20 uM after 72 hrs by flow cytometry; type: functional; procedure, shortened: as §2
HeLa [9] = test: Cell cycle arrest in human HeLa cells assessed as accumulation at G0/G1 phase at 20 uM after 72 hrs by flow cytometry; type: functional; procedure, shortened: as §2
HeLa [10] = test: Cell cycle arrest in human HeLa cells assessed as accumulation at S phase at 20 uM after 48 hrs by flow cytometry; type: functional; procedure, shortened: as §2
HeLa [11] = test: Cell cycle arrest in human HeLa cells assessed as accumulation at subG1 phase at 20 uM after 72 hrs by flow cytometry; type: functional; procedure, shortened: as §2
HeLa [12] = test: Cell cycle arrest in human HeLa cells assessed as accumulation at G2/M phase at 20 uM after 24 hrs by flow cytometry; type: functional; procedure, shortened: as §2
HeLa [13] = test: Cell cycle arrest in human HeLa cells assessed as accumulation at S phase at 20 uM after 72 hrs by flow cytometry; type: functional; procedure, shortened: as §2
HeLa [14] = test: Cell cycle arrest in human HeLa cells assessed as accumulation at G2/M phase at 10 uM after 24 hrs by flow cytometry; type: functional
Procedure, shortened: (§3)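 HeLa cells seeded at 2 × 10⁵ per well; compound added after 24 h. At 24, 48 and 72 h, attached and floating cells were pooled, PBS-washed, fixed in 70% ethanol, then stained with propidium iodide plus RNase A. Flow cytometry counted 20 000 events, and phase percentages came from DNA histograms. At least two experiments in triplicate; Student t-test (p < 0.05).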

HeLa [15] = test: Cell cycle arrest in human HeLa cells assessed as accumulation at G0/G1 phase at 10 uM after 24 hrs by flow cytometry; type: functional; procedure, shortened: as §3
HeLa [16] = test: Cell cycle arrest in human HeLa cells assessed as accumulation at G2/M phase at 10 uM after 48 hrs by flow cytometry; type: functional; procedure, shortened: as §3
HeLa [17] = test: Cell cycle arrest in human HeLa cells assessed as accumulation at subG1 phase at 10 uM after 24 hrs by flow cytometry; type: functional; procedure, shortened: as §3
HeLa [18] = test: Cell cycle arrest in human HeLa cells assessed as accumulation at S phase at 10 uM after 24 hrs by flow cytometry; type: functional; procedure, shortened: as §3
HeLa [19] = test: Cell cycle arrest in human HeLa cells assessed as accumulation at G0/G1 phase at 10 uM after 48 hrs by flow cytometry; type: functional; procedure, shortened: as §3
HeLa [20] = test: Cell cycle arrest in human HeLa cells assessed as accumulation at G0/G1 phase at 10 uM after 72 hrs by flow cytometry; type: functional; procedure, shortened: as §3
HeLa [21] = test: Cell cycle arrest in human HeLa cells assessed as accumulation at G2/M phase at 10 uM after 72 hrs by flow cytometry; type: functional; procedure, shortened: as §3
HeLa [22] = test: Cell cycle arrest in human HeLa cells assessed as accumulation at subG1 phase at 10 uM after 72 hrs by flow cytometry; type: functional; procedure, shortened: as §3
HeLa [23] = test: Cell cycle arrest in human HeLa cells assessed as accumulation at S phase at 10 uM after 48 hrs by flow cytometry; type: functional; procedure, shortened: as §3
HeLa [24] = test: Cell cycle arrest in human HeLa cells assessed as accumulation at subG1 phase at 10 uM after 48 hrs by flow cytometry; type: functional; procedure, shortened: as §3
HeLa [25] = test: Cell cycle arrest in human HeLa cells assessed as accumulation at S phase at 10 uM after 72 hrs by flow cytometry; type: functional; procedure, shortened: as §3

Compound	IC50 (SW-620)	IC50 (HeLa [1])	IC50 (MCF7)	IC50 (MIA PaCa-2)	IC50 (NCI-H460)	further results
Cc1cc(=O)[nH]c(=O)n1COC(CO)CO	> 100 µM	> 100 µM	> 100 µM	> 100 µM	> 100 µM	–
Nc1cn(COC(CO)CO)c(=O)[nH]c1=O	> 100 µM	> 100 µM	> 100 µM	> 100 µM	> 100 µM	–
O=c1ccn(COC(CO)CO)c(=O)[nH]1	> 100 µM	> 100 µM	> 100 µM	> 100 µM	> 100 µM	–
O=C(CCl)Nc1c[nH]c(=O)[nH]c1=O	12 µM	4 µM	15 µM	17 µM	14 µM	Activity (HeLa [2]): 14%; IC50 (HaCaT): > 100 µM; Activity (HeLa [3]): 7%; Activity (HeLa [4]): 48%; Activity (HeLa [5]): 12%; Activity (HeLa [6]): 43%; Activity (HeLa [7]): 50%; Activity (HeLa [8]): 8%; Activity (HeLa [9]): 50%; Activity (HeLa [10]): 45%; Activity (HeLa [11]): 25%; Activity (HeLa [12]): 6%; Activity (HeLa [13]): 48%
O=c1[nH]c(=O)n(COC(CO)CO)cc1O	> 100 µM	> 100 µM	> 100 µM	> 100 µM	> 100 µM	–
Cc1ccc(S(=O)(=O)Nc2ccn(C)c(=O)n2)cc1	> 100 µM	> 100 µM	> 100 µM	> 100 µM	> 100 µM	–
CSc1cc[nH]c(=O)n1	> 100 µM	> 100 µM	> 100 µM	> 100 µM	> 100 µM	–
Cc1ccc(S(=O)(=O)Nc2cc[nH]c(=O)n2)cc1	> 100 µM	> 100 µM	27 µM	> 100 µM	> 100 µM	–
N[C@H](CSCC(=O)Nc1c[nH]c(=O)[nH]c1=O)C(=O)O	70 µM	86 µM	> 100 µM	80 µM	> 100 µM	–
COc1ccc(CSCCN(CCSCc2ccc(OC)cc2)CC(=O)Nc2c[nH]c(=O)[nH]c2=O)cc1	70 µM	4 µM	> 100 µM	3 µM	76 µM	Activity (HeLa [2]): 24%; IC50 (HaCaT): 9 µM; Activity (HeLa [3]): 13%; Activity (HeLa [4]): 59%; Activity (HeLa [5]): 17%; Activity (HeLa [6]): 24%; Activity (HeLa [7]): 56%; Activity (HeLa [8]): 13%; Activity (HeLa [9]): 43%; Activity (HeLa [10]): 27%; Activity (HeLa [11]): 58%; Activity (HeLa [12]): 20%; Activity (HeLa [13]): 44%
CC(C)(C)OC(=O)NCCNCC(=O)Nc1c[nH]c(=O)[nH]c1=O	50 µM	50 µM	> 100 µM	50 µM	> 100 µM	–
Cn1ccc(N)nc1=O	> 100 µM	12 µM	> 100 µM	> 100 µM	> 100 µM	–
NCC(=O)Nc1c[nH]c(=O)[nH]c1=O	> 100 µM	> 100 µM	> 100 µM	> 100 µM	> 100 µM	–
O=C(CCl)Nc1cn(COC(CO)CO)c(=O)[nH]c1=O	19 µM	12 µM	32 µM	18 µM	24 µM	IC50 (HaCaT): > 100 µM
Cn1cc(CO)c(N)nc1=O	> 100 µM	> 100 µM	> 100 µM	> 100 µM	> 100 µM	–
O=c1[nH]cc(F)c(=O)[nH]1 [FLUOROURACIL]	9 µM	4 µM	–	10 µM	2 µM	Activity (HeLa [14]): 1%; IC50 (HaCaT): 0.4 µM; Activity (HeLa [15]): 60%; Activity (HeLa [16]): 0%; Activity (HeLa [17]): 10%; Activity (HeLa [18]): 39%; Activity (HeLa [19]): 59%; Activity (HeLa [20]): 57%; Activity (HeLa [21]): 0%; Activity (HeLa [22]): 26%; Activity (HeLa [23]): 41%; Activity (HeLa [24]): 12%; Activity (HeLa [25]): 43%
O=c1[nH]c(=O)n(COC(CO)CO)cc1I [IODACYCLUR]	> 100 µM	30 µM	> 100 µM	> 100 µM	> 100 µM	–
Cc1c(I)c(=O)[nH]c(=O)n1COC(CO)CO [IODMETACYCLUR]	> 100 µM	73 µM	> 100 µM	> 100 µM	> 100 µM	–
O=c1nc(NO)cc[nH]1 [N4-hydroxycytosine]	> 100 µM	> 100 µM	> 100 µM	> 100 µM	> 100 µM	–
